Results on seven molecules are retold here after ChEMBL document CHEMBL2417362, “Truncation of the peptide sequence in bifunctional ligands with mu and delta opioid receptor agonist and neurokinin 1 receptor antagonist activities” (Bioorg Med Chem Lett, 2013).

Active and inactive are the calls of the source. The calls are words filed in the database; no cut-off is given here. Non-standard residues stand in square brackets, D forms with d. Residues, ends and D or L forms follow the SMILES beside them. *: point of attachment. OBzl(3,5-(CF3)2) = FC(F)(F)c1cc(CO*)cc(C(F)(F)F)c1

Experiment [1] has as its target Substance-P receptor (Cavia porcellus) (UniProt P30547). The experiment can be described thus: Antagonist activity at NK1 receptor in guinea pig ileum assessed as inhibition of substance P-induced muscle contraction. In kind it is tissue-based.
For experiment [2], the target named is Mu-type opioid receptor (Cavia porcellus) (UniProt P97266). The experiment can be described thus: Agonist activity at mu opioid receptor in guinea pig ileum assessed as inhibition of electrically-stimulated muscle contraction at 1 uM. In kind it is tissue-based.
Sequence of Mu-type opioid receptor (Cavia porcellus) (P97266 whole entry): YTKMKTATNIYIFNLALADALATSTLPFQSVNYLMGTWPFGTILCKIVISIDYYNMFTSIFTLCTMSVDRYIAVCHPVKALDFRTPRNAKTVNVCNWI
In experiment [3] the target is Substance-P receptor (Homo sapiens, UniProt P25103). The experiment can be described thus: Displacement of [3H]substance P from human NK1 receptor expressed in CHO cells. In kind it is cell-based.
Sequence of Substance-P receptor (P25103 whole entry): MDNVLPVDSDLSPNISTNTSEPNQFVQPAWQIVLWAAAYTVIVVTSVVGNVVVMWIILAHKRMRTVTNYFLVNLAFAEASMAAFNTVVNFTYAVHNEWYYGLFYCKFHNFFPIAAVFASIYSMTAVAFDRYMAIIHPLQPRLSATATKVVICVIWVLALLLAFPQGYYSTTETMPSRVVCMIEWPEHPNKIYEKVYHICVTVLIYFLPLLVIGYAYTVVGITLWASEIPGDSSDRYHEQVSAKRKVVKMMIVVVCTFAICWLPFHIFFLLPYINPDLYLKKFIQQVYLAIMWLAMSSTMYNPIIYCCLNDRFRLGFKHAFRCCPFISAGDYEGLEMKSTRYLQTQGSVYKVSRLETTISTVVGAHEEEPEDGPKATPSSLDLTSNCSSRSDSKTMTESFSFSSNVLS
Experiment [4] relates to Rattus norvegicus. The experiment can be described thus: Antiallodynic activity in intrathecally dosed spinal nerve ligated Sprague-Dawley rat assessed as attenuation of SNL-induced tactile allodynia. In kind it is functional, organism-based. In a few lines: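 Spinal nerve ligated rats given intrathecal doses, expressed as µg/5 µL, with 10% DMSO/water as vehicle; tactile allodynia measured by von Frey and compared with vehicle over time.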

Experiment [5] deals with Rattus norvegicus. The experiment can be described thus: Antiallodynic activity in po dosed spinal nerve ligated Sprague-Dawley rat assessed as attenuation of SNL-induced tactile allodynia. In kind it is functional, organism-based. In a few lines: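 Spinal nerve ligated rats dosed orally; tactile (von Frey) and thermal hypersensitivity compared with vehicle.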
Experiment [6] deals with Rattus norvegicus. The experiment can be described thus: Antinociceptive activity in Sprague-Dawley rat assessed as […] at 10 ug/5 uL administered intrathecally. Type of experiment: functional, organism-based. In a few lines: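 Non-injured rats given intrathecal 10 µg/5 µL in 10% DMSO/90% distilled water; hind paw withdrawal latency to radiant heat (Hargreaves) read 15 min after injection and compared with vehicle.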

Sequence of Substance-P receptor (Cavia porcellus) (P30547 whole entry): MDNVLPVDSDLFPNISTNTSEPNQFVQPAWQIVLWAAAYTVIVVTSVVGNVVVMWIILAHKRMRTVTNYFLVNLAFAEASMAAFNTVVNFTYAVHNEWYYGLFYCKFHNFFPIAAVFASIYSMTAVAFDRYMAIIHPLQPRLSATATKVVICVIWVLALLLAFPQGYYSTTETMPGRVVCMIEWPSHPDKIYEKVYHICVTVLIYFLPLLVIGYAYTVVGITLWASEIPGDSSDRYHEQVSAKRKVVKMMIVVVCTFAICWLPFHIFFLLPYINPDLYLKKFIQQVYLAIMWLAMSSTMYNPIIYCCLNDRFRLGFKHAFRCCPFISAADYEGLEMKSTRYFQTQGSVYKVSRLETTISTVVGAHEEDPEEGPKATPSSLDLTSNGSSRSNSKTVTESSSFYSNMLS

As usually defined, the inhibition is the drop in the measured response relative to a control, in per cent. Turning to `CSCC[C@H](NC(=O)[C@H](Cc1ccccc1)NC(=O)CNC(=O)[C@@H](C)NC(=O)[C@@H](N)Cc1ccc(O)cc1)C(=O)N1CCC[C@@H]1C(=O)N[C@@H](CC(C)C)C(=O)N[C@@H](Cc1c[nH]c2ccccc12)C(=O)OCc1cc(C(F)(F)F)cc(C(F)(F)F)c1`, the Ke in experiment [1] worked out at 29 nM. Moreover, the inhibition in experiment [2] stood at 25%. Turning to `CSCC[C@H](NC(=O)[C@H](Cc1ccccc1)NC(=O)CNC(=O)[C@@H](C)NC(=O)[C@@H](N)Cc1ccc(O)cc1)C(=O)NC1(C(=O)N[C@@H](CC(C)C)C(=O)N[C@@H](Cc2c[nH]c3ccccc23)C(=O)OCc2cc(C(F)(F)F)cc(C(F)(F)F)c2)CCCC1`, the Ke in experiment [1] was determined as 2 nM. What is called Ki is the dissociation constant of the complex between target and ligand, obtained from inhibition or displacement. A high value points to weaker binding. Consider `CSCC[C@H](NC(=O)[C@H](Cc1ccccc1)NC(=O)CNC(=O)[C@@H](C)NC(=O)[C@@H](N)Cc1ccc(O)cc1)C(=O)NC(C)(C)C(=O)N[C@@H](CC(C)C)C(=O)N[C@@H](Cc1c[nH]c2ccccc12)C(=O)OCc1cc(C(F)(F)F)cc(C(F)(F)F)c1`, for which the Ke in experiment [1] was found to be 12 nM. Besides, in experiment [3], the inhibition constant Ki worked out at 0.12 nM.

As for `C[C@@H](NC(=O)[C@@H](N)Cc1ccc(O)cc1)C(=O)NCC(=O)N[C@@H](Cc1ccccc1)C(=O)N1CCCC1C(=O)N[C@@H](Cc1c[nH]c2ccccc12)C(=O)OCc1cc(C(F)(F)F)cc(C(F)(F)F)c1` (single isomer, unassigned), in experiment [1], the Ke is 1.8 nM. Consider `CSCC[C@H](NC(=O)[C@H](Cc1ccccc1)NC(=O)CNC(=O)[C@@H](C)NC(=O)[C@@H](N)Cc1ccc(O)cc1)C(=O)N[C@@H](C)C(=O)N[C@@H](CC(C)C)C(=O)N[C@@H](Cc1c[nH]c2ccccc12)C(=O)OCc1cc(C(F)(F)F)cc(C(F)(F)F)c1` (H-Y[dA]GFMALW-{OBzl(3,5-(CF3)2)}), for which the Ke in experiment [1] came out at 380 nM.

Consider `C[C@@H](NC(=O)[C@@H](N)Cc1ccc(O)cc1)C(=O)NCC(=O)N[C@@H](Cc1ccccc1)C(=O)NCC(=O)N[C@@H](Cc1c[nH]c2ccccc12)C(=O)OCc1cc(C(F)(F)F)cc(C(F)(F)F)c1` (H-Y[dA]GFGW-{OBzl(3,5-(CF3)2)}), for which, in experiment [1], the Ke is 59 nM. In experiment [4], the Activity entry was “Dose-dependent effect”. Moreover, the outcome in experiment [5] was inactive. Besides, in experiment [6], the outcome was Active. As to `CC(C)C[C@H](NC(=O)[C@H](Cc1ccccc1)NC(=O)CNC(=O)[C@@H](C)NC(=O)[C@@H](N)Cc1ccc(O)cc1)C(=O)N[C@@H](Cc1c[nH]c2ccccc12)C(=O)OCc1cc(C(F)(F)F)cc(C(F)(F)F)c1` (H-Y[dA]GFLW-{OBzl(3,5-(CF3)2)}), the Ke in experiment [1] turned out to be 2 nM.
